Diaph act CS: counter-screen for diaphorase-based assays: diaphorase activators and chemical reducers | Diaphorase/resazurin coupled assay, resorufin fluorescence, 16 min; stronger effect = higher value; 1 = vehicle wells, 0 = NADH-free wells | 190,000 tested, 0.005% active | activation factor at 20 µM | AID 1229;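 active = diaphorase activity raised at least twofold by the compound at 20 µM; inactive = activation factor below 2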
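Assay system: Purified diaphorase enzyme from Clostridium kluyveri | Amount: Enzyme 0.07 U/mL final | Dosing: Compound 20 µM once, DMSO 1% | Timing: 16 min reaction at room temperature | Detection: Fluorescence, excitation 544 nm and emission 590 nm | Evaluation: Higher resorufin formation from activation or reduction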
G6PDH counter: inhibits Leuconostoc G6PDH, flagging false hits in G6PDH-based assays; Purified L. mesenteroides G6PDH, diaphorase/resazurin coupled fluorescence, 45 min; 200,000 tested, 0.12% active; inhibition, % at 5 µM
Diaphorase inh: inhibits diaphorase or chemically oxidizes, flagging diaphorase assay artifacts; 190,000 tested, 0.69% active; AID 1217; inhibition, % at 20 µM; diaphorase resazurin-to-resorufin fluorescence, NADH, 16 min; bacterial (C. kluyveri) enzyme, not human;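 active = primary screen inhibition at 20 µM above a set limit, cut at about 50% in these data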;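 note: plate controls were DMSO with full reaction for no effect and wells lacking NADH for full effect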
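Assay system: diaphorase enzyme from Clostridium kluyveri. Quantity: enzyme working solution with 0.14 U/mL diaphorase. Schedule: reaction incubation of 16 min at room temperature. Technique: resorufin fluorescence, excitation 544 nm, emission 590 nm. Controls: No-NADH positive control and DMSO neutral control.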
Lmaj promast: inhibitors of Leishmania major promastigote growth. Leishmania major promastigotes, resazurin fluorescence viability. inhibition, % at 10 µM. 200,000 tested, 9% active. AID 1063;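 note: promastigotes grown with compound for 44 hours at 28 °C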
WT yeast gro inh: growth inhibition of WT yeast, mitochondrial fusion screen. mitochondrial fusion phenotypic screen, WT strain. inhibition, % at 10 µM. 190,000 tested, 2.1% active. AID 1362; in the data active = inhibition above about 58%; tested in S. cerevisiae
* marks the source's active call; other numbers are inactive results; . = not tested or not shown. This is a sample that favours compounds with a hit; in the whole collection about 11% have one here. Cut-off read from the data, not from the text of the source, unless noted: active = inhibition above about 50%; inactive = the rest.

SMILES	Diaph act CS	G6PDH counter	Diaphorase inh	Lmaj promast	WT yeast gro inh
Cc1c(O)cc2c(c1O)C(=O)CC(c1ccc(O)cc1)O2 (configuration not stated)	0.8	12.5	24.5	-11.9	3.5
COC(=O)c1cc(COc2ccc3oc(C)c(C(=O)OC(C)C)c3c2)c(C)o1	0.9	11.1	7.8	1.1	36.3
CC(C)CCN=Cc1c(O)n(-c2ccccc2)c(=O)c2ccccc12	0.9	-2.7	14.2	20.6	-2.8
O=C(Nn1c(Cc2cccs2)nc2ccccc2c1=O)c1cccs1	0.9	-2.4	10.1	-9.6	-5.8
Cc1ccc2c(c1)N(C(=O)NC1CCCCC1)C(C)(C)CC2C (configuration not stated)	0.9	2.6	12.6	11.3	0.5
O=S(=O)(NCC(c1cccnc1)N1CCN(c2ccc(F)cc2)CC1)c1ccc(F)cc1 (configuration not stated)	0.9	-21.8	5.7	91.2*	8.9
O=C(NN=C1CCCCCCCCCCC1)c1cccnc1	1.1	7.5	-5.6	-6.2	-8.4
COc1ccc2[nH]c(=O)c(C(c3nnnn3C3CCCCC3)N3CCN(C)CC3)cc2c1 (configuration not stated)	0.9	4.7	5.9	-8.5	-4.2
COC(=O)c1[nH]c2cccc(OC)c2c1NC(=O)CCN1CCN(c2cccc(Cl)c2)CC1	0.8	2.5	18.5	100.3*	7.6
CCc1ccc(/C=C2/Sc3ccccc3N(CC(=O)NCCCOC)C2=O)cc1	0.9	3.5	7.5	-2.7	-2.0
c1ccc2sc(Sc3ncnc4sccc34)nc2c1	0.8	7.3	18.6	68.6*	-26.5
COc1cccc(NC(=O)C(Sc2nnc(-c3ccncc3)n2-c2ccc(Cl)cc2)c2ccccc2)c1 (configuration not stated)	0.7	1.2	28.3	52.8*	16.7
O=C(CSc1ncc(-c2ccc(F)cc2)[nH]1)N1CCCCC1	0.9	-15.0	10.3	-7.1	8.1
COc1ccccc1NC(=O)CC(=O)CSc1nnc(-c2ccc(C)cc2)n1-c1ccccc1	0.8	-5.1	21.8	72.1*	-24.1
CC(C)(C)C1CCc2c(sc(NC(=O)c3cccs3)c2C(=O)N2CCCCC2)C1 (configuration not stated)	0.7	3.2	28.0	18.9	61.7*
O=[N+]([O-])c1ccc(Nc2ccccc2)nc1	0.9	-3.6	12.6	55.5*	-35.1
O=C(Cn1cnc([N+](=O)[O-])n1)N/N=C/c1ccc2ccccc2c1	0.9	-3.0	12.9	96.2*	-11.6
COc1cc(NC(=O)c2ccco2)c(C(=O)OCC(=O)c2c[nH]c3ccccc23)cc1OC	0.9	-1.6	13.0	55.4*	-15.8
Fc1ccccc1Nc1nc2c(s1)CCc1ccccc1-2	0.6	15.9	37.0	8.9	64.2*
Cn1c(SCC(=O)NCc2ccccc2)nnc1C1CC1	1	6.5	-2.1	-6.2	-14.7
CCCCN1C(=O)C(=Nc2cccc3cnccc23)c2ccccc21	0.8	2.6	20.0	77.1*	6.5
CCN(CC)S(=O)(=O)c1cc(C(=O)OCC(=O)Nc2ccc(-c3nc4ccc(C)cc4s3)cc2)ccc1F	1	-11.3	0.9	-6.8	-1.4
Cn1c(N)c(N2CCCCC2)c(=O)n(CC(=O)Nc2ccc(Cl)c(Cl)c2)c1=O	0.8	1.0	20.6	3.5	-1.9
O=C1CC(/C=C/c2ccncc2)=Nc2ccccc2N1	0.9	2.9	10.1	65.5*	-9.9
O=S(=O)(NCC(c1cccnc1)N1CCN(Cc2ccccc2)CC1)c1ccccc1 (configuration not stated)	1	-1.5	-2.1	82.5*	1.8
SMILES	Diaph act CS	G6PDH counter	Diaphorase inh	Lmaj promast	WT yeast gro inh
CC(=O)c1ccc(OCC(O)CN2CCCC(C)C2)cc1 (configuration not stated)	0.9	0.8	12.4	42.6	11.6
O=C(O)c1c(C(=O)N2N=C3/C(=C/c4ccccc4)CCCC3C2c2ccccc2)cccc1[N+](=O)[O-] (configuration not stated)	0.9	-3.2	8.3	-4.4	-8.0
O=C(NNS(=O)(=O)c1ccc(F)cc1)C1CCN(Cc2cccc(F)c2)CC1	1	2.8	1.8	85.8*	-1.7
S=c1[nH]nc(-c2ccco2)n1/N=C/c1ccccn1	0.7	-0.7	29.4	-3.7	4.2
Cc1ccc(NC(=O)/C(C#N)=C/c2cc(C)n(-c3ccc(N4CCOCC4)c([N+](=O)[O-])c3)c2C)c(C)c1	0.8	2.5	16.5	-4.6	3.4
Cc1ccc2c(c1)[nH]c1c(N3CCN(Cc4ccccc4)CC3)ncnc12	1.1	2.6	-8.8	96.7*	51.7
O=C(CN(C1CCCCC1)S(=O)(=O)c1ccccc1)N1CCCC1	0.9	-7.2	10.8	-2.5	3.5
Cc1ccc(CNC(=O)c2ccc(C#CC(C)(C)O)s2)cc1	0.9	-0.6	7.4	-0.8	4.6
Cc1ccc(-c2nc3sc4c(N)ncnc4c3c3c2CCCC3)cc1	1	4.5	2.5	7.6	-16.4
C[C@@H]1CN(C2CCN(Cc3nc(C(c4ccccc4)c4ccccc4)no3)CC2)C[C@H](C)O1	.	10.8	.	85.1*	14.1
COc1ccc(NC(=O)c2ccccc2)cc1NS(=O)(=O)c1ccc(F)cc1	0.8	5.0	16.7	4.0	-27.6
COc1ccc(CN2CCN(CCc3ccccc3)C(CCO)C2)cc1Cn1cncn1 (configuration not stated)	0.8	15.9	15.3	39.9	3.4
COc1ccc(/C=C/C(=O)C23CC4CC(CC(C4)C2)C3)cc1CN1CCOCC1	1	3.7	0.0	66.3*	23.9
C=CCc1ccccc1OCC(O)CN1CCN(c2ccccc2OC)CC1 (configuration not stated)	0.9	15.1	14.1	27.4	6.2
COc1ccc(C(C(=O)NC2CCCC2)N(Cc2ccccc2)C(=O)CNC(=O)c2ccco2)cc1 (configuration not stated)	1	2.0	0.0	66.7*	-4.2
O=C(Nc1ccccc1)c1nnsc1S(=O)c1ccc(Cl)cc1 (configuration not stated)	0.8	-0.9	24.3	29.0	6.3
O=C(NCCO)c1cc2ccccc2cc1O	0.5	-1.9	52.5*	-5.7	-20.6
COC(=O)c1[nH]c2ccccc2c1NC(=O)CN1CCN(c2cccc(Cl)c2)CC1	0.9	6.0	14.4	25.3	-0.4
Cc1cc(/C=N/n2cnnc2)c(C)n1-c1ccc(OCc2ccc(F)cc2)cc1	0.7	1.3	26.9	76.6*	62.1*
CC1CCCN(S(=O)(=O)c2ccc(S(=O)(=O)N3CCCN(Cc4ccccc4)C3)cc2)C1 (configuration not stated)	0.9	0.8	5.1	.	.
CCCCOC(=O)c1ccc(NC(=O)c2ccccc2OC)cc1	0.7	-4.7	30.7	-2.4	64.5*
COc1ccc(OCC(O)Cn2cnc(-c3ccc(Br)cc3)c2)cc1 (configuration not stated)	0.8	1.7	19.5	-3.2	-14.3
COC(=O)c1ccc(COC(=O)CCc2nc(-c3ccccc3)c(-c3ccccc3)o2)cc1	0.9	-2.7	14.0	-1.9	21.2
COc1ccc(C(C)=O)cc1CSc1nnc(Nc2ccccc2)s1	0.8	-2.4	23.6	37.5	-6.5
Cc1cc(N/N=C2\CC(C)CC(C)(C)C2)nc2ccccc12 (configuration not stated)	0.9	-3.7	6.2	98.8*	75.9*
Cc1csc(NC(=O)CSc2nncc(=O)n2N)n1	1	1.8	-0.9	-2.7	10.6
CS(=O)(=O)N1CCN(C2CCN(Cc3ccccc3)CC2)CC1	1	2.2	3.4	77.3*	2.6

From PubChem
